Laboratory results taken from ChEMBL document CHEMBL5058577, “EUbOPEN Chemogenomics Library 2 (Multiplex)” (2022).

Tested on: Fibroblast
Assay: Multiplex assay against human fibroblast
Assay type: toxicity, cell-based
How it was run: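 At seeding, live cells were stained with Hoechst33342, BioTracker Green Microtubule Cytoskeleton Dye, MitoTracker Red and Annexin V Alexa Fluor 680. After compound addition they were imaged on a CQ1 microscope at 37°C and 5% CO2, and CellPathfinder machine-learning gating sorted them into Hoechst high-intensity objects or normal cells, with normal cells further split into healthy, pyknosed or fragmented nuclei and pyknosed cells into mitotic or apoptotic. Tubulin, mitochondrial-mass and membrane-permeability phenotypes are given as per cents of cells with healthy nuclei.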

[1] = 12 h, 1 µM, compound concentration 1 uM, replicate 1
[2] = 12 h, 1 µM, compound concentration 1 uM, replicate 2
[3] = 12 h, 10 µM, compound concentration 10 uM, replicate 1
[4] = 12 h, 10 µM, compound concentration 10 uM, replicate 2
[5] = 24 h, 1 µM, compound concentration 1 uM, replicate 1
[6] = 24 h, 1 µM, compound concentration 1 uM, replicate 2
[7] = 24 h, 10 µM, compound concentration 10 uM, replicate 1
[8] = 24 h, 10 µM, compound concentration 10 uM, replicate 2
[9] = 48 h, 1 µM, compound concentration 1 uM, replicate 1
[10] = 48 h, 1 µM, compound concentration 1 uM, replicate 2
[11] = 48 h, 10 µM, compound concentration 10 uM, replicate 1
[12] = 48 h, 10 µM, compound concentration 10 uM, replicate 2

Cl.Cl.OCCOCCN1CCN(C(c2ccccc2)c2ccc(Cl)cc2)CC1 (configuration not stated) [HYDROXYZINE HYDROCHLORIDE]
Population Apoptotic (%) [1]: 43% | Population Fragmented Nuclei (%) [1]: 11% | Population Healthy Nuclei (%) [1]: 75% | Population Hoechst High Intensity Objects (%) [1]: 1% | Population Membrane Permeable-Phenotype (%) [1]: 0% | Population Mitochondria Different-Phenotype (%) [1]: 4% | Population Mitotic Cells (%) [1]: 56% | Population Normal (%) [1]: 98% | Population Pyknosed Nuclei (%) [1]: 13% | Population Tubulin-Different-Phenotype (%) [1]: 25% | Total Cell Count [1]: 177 | Population Apoptotic (%) [2]: 51% | Population Fragmented Nuclei (%) [2]: 22% | Population Healthy Nuclei (%) [2]: 57% | Population Hoechst High Intensity Objects (%) [2]: 7% | Population Membrane Permeable-Phenotype (%) [2]: 8% | Population Mitochondria Different-Phenotype (%) [2]: 6% | Population Mitotic Cells (%) [2]: 48% | Population Normal (%) [2]: 92% | Population Pyknosed Nuclei (%) [2]: 20% | Population Tubulin-Different-Phenotype (%) [2]: 46% | Total Cell Count [2]: 155 | Population Apoptotic (%) [3]: 47% | Population Fragmented Nuclei (%) [3]: 27% | Population Healthy Nuclei (%) [3]: 58% | Population Hoechst High Intensity Objects (%) [3]: 2% | Population Membrane Permeable-Phenotype (%) [3]: 0% | Population Mitochondria Different-Phenotype (%) [3]: 14% | Population Mitotic Cells (%) [3]: 52% | Population Normal (%) [3]: 97% | Population Pyknosed Nuclei (%) [3]: 14% | Population Tubulin-Different-Phenotype (%) [3]: 45% | Total Cell Count [3]: 247 | Population Apoptotic (%) [4]: 40% | Population Fragmented Nuclei (%) [4]: 19% | Population Healthy Nuclei (%) [4]: 47% | Population Hoechst High Intensity Objects (%) [4]: 7% | Population Membrane Permeable-Phenotype (%) [4]: 7% | Population Mitochondria Different-Phenotype (%) [4]: 6% | Population Mitotic Cells (%) [4]: 59% | Population Normal (%) [4]: 92% | Population Pyknosed Nuclei (%) [4]: 32% | Population Tubulin-Different-Phenotype (%) [4]: 58% | Total Cell Count [4]: 178 | Population Apoptotic (%) [5]: 30% | Population Fragmented Nuclei (%) [5]: 9% | Population Healthy Nuclei (%) [5]: 78% | Population Hoechst High Intensity Objects (%) [5]: 1% | Population Membrane Permeable-Phenotype (%) [5]: 2% | Population Mitochondria Different-Phenotype (%) [5]: 6% | Population Mitotic Cells (%) [5]: 70% | Population Normal (%) [5]: 98% | Population Pyknosed Nuclei (%) [5]: 12% | Population Tubulin-Different-Phenotype (%) [5]: 30% | Total Cell Count [5]: 163 | Population Apoptotic (%) [6]: 44% | Population Fragmented Nuclei (%) [6]: 26% | Population Healthy Nuclei (%) [6]: 54% | Population Hoechst High Intensity Objects (%) [6]: 5% | Population Membrane Permeable-Phenotype (%) [6]: 5% | Population Mitochondria Different-Phenotype (%) [6]: 3% | Population Mitotic Cells (%) [6]: 55% | Population Normal (%) [6]: 94% | Population Pyknosed Nuclei (%) [6]: 18% | Population Tubulin-Different-Phenotype (%) [6]: 47% | Total Cell Count [6]: 154 | Population Apoptotic (%) [7]: 51% | Population Fragmented Nuclei (%) [7]: 28% | Population Healthy Nuclei (%) [7]: 62% | Population Hoechst High Intensity Objects (%) [7]: 1% | Population Membrane Permeable-Phenotype (%) [7]: 1% | Population Mitochondria Different-Phenotype (%) [7]: 10% | Population Mitotic Cells (%) [7]: 48% | Population Normal (%) [7]: 98% | Population Pyknosed Nuclei (%) [7]: 9% | Population Tubulin-Different-Phenotype (%) [7]: 47% | Total Cell Count [7]: 284 | Population Apoptotic (%) [8]: 36% | Population Fragmented Nuclei (%) [8]: 29% | Population Healthy Nuclei (%) [8]: 50% | Population Hoechst High Intensity Objects (%) [8]: 9% | Population Membrane Permeable-Phenotype (%) [8]: 6% | Population Mitochondria Different-Phenotype (%) [8]: 6% | Population Mitotic Cells (%) [8]: 63% | Population Normal (%) [8]: 90% | Population Pyknosed Nuclei (%) [8]: 20% | Population Tubulin-Different-Phenotype (%) [8]: 66% | Total Cell Count [8]: 198 | Population Apoptotic (%) [9]: 60% | Population Fragmented Nuclei (%) [9]: 17% | Population Healthy Nuclei (%) [9]: 68% | Population Hoechst High Intensity Objects (%) [9]: 4% | Population Membrane Permeable-Phenotype (%) [9]: 0% | Population Mitochondria Different-Phenotype (%) [9]: 3% | Population Mitotic Cells (%) [9]: 39% | Population Normal (%) [9]: 95% | Population Pyknosed Nuclei (%) [9]: 13% | Population Tubulin-Different-Phenotype (%) [9]: 31% | Total Cell Count [9]: 175 | Population Apoptotic (%) [10]: 42% | Population Fragmented Nuclei (%) [10]: 34% | Population Healthy Nuclei (%) [10]: 56% | Population Hoechst High Intensity Objects (%) [10]: 3% | Population Membrane Permeable-Phenotype (%) [10]: 2% | Population Mitochondria Different-Phenotype (%) [10]: 5% | Population Mitotic Cells (%) [10]: 57% | Population Normal (%) [10]: 96% | Population Pyknosed Nuclei (%) [10]: 9% | Population Tubulin-Different-Phenotype (%) [10]: 44% | Total Cell Count [10]: 155 | Population Apoptotic (%) [11]: 80% | Population Fragmented Nuclei (%) [11]: 22% | Population Healthy Nuclei (%) [11]: 69% | Population Hoechst High Intensity Objects (%) [11]: 4% | Population Membrane Permeable-Phenotype (%) [11]: 0% | Population Mitochondria Different-Phenotype (%) [11]: 7% | Population Mitotic Cells (%) [11]: 19% | Population Normal (%) [11]: 95% | Population Pyknosed Nuclei (%) [11]: 8% | Population Tubulin-Different-Phenotype (%) [11]: 62% | Total Cell Count [11]: 272 | Population Apoptotic (%) [12]: 37% | Population Fragmented Nuclei (%) [12]: 36% | Population Healthy Nuclei (%) [12]: 47% | Population Hoechst High Intensity Objects (%) [12]: 6% | Population Membrane Permeable-Phenotype (%) [12]: 11% | Population Mitochondria Different-Phenotype (%) [12]: 2% | Population Mitotic Cells (%) [12]: 62% | Population Normal (%) [12]: 94% | Population Pyknosed Nuclei (%) [12]: 15% | Population Tubulin-Different-Phenotype (%) [12]: 57% | Total Cell Count [12]: 200
